Screening data (PubChem BioAssay)
A selection: hits, their analogues and other compounds. The true share with any hit is near 2.3%.
TRPC4 PAM = allosterically enhances the mouse TRPC4 cation channel | HEK293 TRPC4beta/mu-opioid, DAMGO EC20, Fluo-4 Ca2+ flux; stronger effect = higher value | AID 2227 | B-score at 10 µM | 310,000 compounds, 0.42% hits | Q9QUQ5;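 active = B-score of calcium response area above 5 SD of library B-scores, with initial fluorescence ratio within 5 SD of library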;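 also: B-score of integrated fluorescence ratio over time as area under calcium response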
TRPC4 act = opens the mouse TRPC4 cation channel | Q9QUQ5 | HEK293 TRPC4beta/mu-opioid, Fluo4 calcium fluorescence; stronger effect = higher value | B-score at 10 µM | 310,000 compounds, 0.49% hits | AID 2237;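 active = B-score above 5 SD of library B-scores, and initial fluorescence ratio not above library mean plus 5 SD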;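 also: positive B-score marks a calcium rise read as TRPC4 activation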
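Incubation: 45 min room-temperature Fluo4 loading, 110 s read / System: HEK293 cells stably co-expressing mouse TRPC4beta and mu-opioid receptor / Signal: Fluo4 fluorescence, kinetic / Control set: buffer (low) and maximal DAMGO (high) / Measure: integrated baseline-normalised fluorescence ratio, converted to per-well B score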
TRPC6 inhibitor = inhibitors of mouse TRPC6 channel; Q61143; HEK293-TRPC6, membrane potential dye, ACh-evoked depolarization; stronger effect = lower value; B-score at 10 µM; 310,000 compounds, 1.1% hits; AID 2553;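 active = B-score under library mean minus 3 SD, initial fluorescence not abnormally high, positive integrated signal ratio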;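 also: B-score derived from integrated fluorescence ratio over the kinetic read; more negative B-score means stronger inhibition of depolarization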
Target sequence (Q61143 whole entry, looked up): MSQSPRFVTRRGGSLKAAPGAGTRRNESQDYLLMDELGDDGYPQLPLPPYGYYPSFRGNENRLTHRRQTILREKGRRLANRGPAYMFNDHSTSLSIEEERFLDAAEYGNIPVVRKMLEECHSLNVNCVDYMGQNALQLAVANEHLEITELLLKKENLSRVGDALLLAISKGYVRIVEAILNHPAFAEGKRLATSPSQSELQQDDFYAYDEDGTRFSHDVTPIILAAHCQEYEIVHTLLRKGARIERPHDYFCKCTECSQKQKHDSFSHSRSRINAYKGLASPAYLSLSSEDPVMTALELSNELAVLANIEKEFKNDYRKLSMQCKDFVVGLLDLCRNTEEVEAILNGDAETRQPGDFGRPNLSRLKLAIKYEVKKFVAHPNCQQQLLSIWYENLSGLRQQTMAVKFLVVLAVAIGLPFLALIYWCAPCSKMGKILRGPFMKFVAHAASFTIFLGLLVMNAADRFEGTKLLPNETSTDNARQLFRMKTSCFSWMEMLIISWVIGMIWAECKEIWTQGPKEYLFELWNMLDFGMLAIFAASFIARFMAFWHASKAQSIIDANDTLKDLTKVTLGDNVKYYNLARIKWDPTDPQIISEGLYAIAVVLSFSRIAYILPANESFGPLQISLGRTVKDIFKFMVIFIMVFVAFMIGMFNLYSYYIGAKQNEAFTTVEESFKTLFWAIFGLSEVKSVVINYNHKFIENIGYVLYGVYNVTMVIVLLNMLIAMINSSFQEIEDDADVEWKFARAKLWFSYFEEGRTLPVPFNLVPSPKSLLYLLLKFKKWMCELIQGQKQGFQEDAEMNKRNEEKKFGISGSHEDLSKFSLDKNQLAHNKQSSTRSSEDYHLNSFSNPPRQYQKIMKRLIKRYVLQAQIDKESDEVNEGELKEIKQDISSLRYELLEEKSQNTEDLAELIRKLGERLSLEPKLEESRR
TRPC4 block = blocks the mouse TRPC4 cation channel | HEK293 TRPC4beta/mu-opioid, DAMGO-evoked Fluo4 calcium flux; stronger effect = lower value | 300,000 compounds, 0.39% hits | AID 2247 | B-score at 10 µM;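 active = B-score over 3 SD under the library average, no early fluorescence shift, positive overall ratio signal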
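test system = HEK293 cells with stable TRPC4beta plus mu-opioid receptor expression | detection = Fluo4 Ca2+ flux fluorescence | read-out = integrated fluorescence ratio relative to baseline, converted to per-well B score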
TRPC6 activator = mouse TRPC6 channel activation; Q61143; HEK293-TRPC6 membrane potential dye fluorescence; stronger effect = higher value; B-score at 10 µM; 310,000 compounds, 0.13% hits; AID 2550;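 active = B-score of the integrated fluorescence ratio above library mean plus 3 SD, and starting fluorescence ratio within library mean plus 5 SD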;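 also: higher score means more depolarization so channel activation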
TRPC4 spec 2 = mouse TRPC4 off-target activity of TRPC6 inhibitors, second screen; shares compounds with TRPC6 inhibitor; inhibition, % at 10 µM; HEK293 TRPC4/MOR, membrane potential dye fluorescence; channel activated by saturating DAMGO dose; 920 compounds, 42% hits;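 active = compounds whose fluorescence signal differed from control wells by over 3 SD, either direction, in both duplicate plates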
TRPC4 spec = tests whether TRPC6 inhibitors also affect mouse TRPC4. shares compounds with TRPC6 inhibitor. HEK293 TRPC4/mu-opioid, membrane potential fluorescence. activity change, negative = inhibition, % at 10 µM. 920 compounds, 61% hits. AID 2777;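 active = rise or fall in signal beyond 3 SD of buffer-only wells in both replicate plates, either sign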;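 also: integrated kinetic ratio of fluorescence range over baseline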
HEK293 MPD ctr 2-1 = second check of TRPC6 inhibitor effects in parental HEK293 cells | shares compounds with TRPC6 inhibitor | parental HEK293 membrane potential dye fluorescence; maximal acetylcholine challenge after compound addition | signal change vs control, % at 10 µM | 920 compounds, 31% hits | AID 2779;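 active = membrane potential signal moving either way by over 3 SD of the maximum-effect control, in both duplicate plates, meaning non-specific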
HEK293 MPD ctr-1 = counter-screen for TRPC6 inhibitors: effect in parental HEK293 cells. shares compounds with TRPC6 inhibitor. parental HEK293 membrane potential dye fluorescence. membrane potential signal change, % at 10 µM. 920 compounds, 60% hits;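 active = membrane potential signal shifting up or down by more than 3 SD of buffer-only wells, on both duplicate plates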
HEK293 MPD ctr-2 = counter-screen for TRPC6 modulators: effect in parental HEK293 cells; 2,400 compounds, 51% hits; shares compounds with TRPC6 inhibitor; membrane potential dye fluorescence; membrane potential signal change, % at 10 µM;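 active = membrane potential signal moves up or down beyond 5 SD from buffer-only wells, on both duplicate plates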
HEK293 MPD ctr 2-2 = parental HEK293 nonspecific activity of TRPC6 modulators, second screen | inhibition, % at 10 µM | membrane potential dye fluorescence; after compound, maximal acetylcholine stimulation | shares compounds with TRPC6 inhibitor | 2,400 compounds, 14% hits | AID 488926;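 active = membrane potential signal drops by more than 5 SD from the mean control signal, in both duplicate plates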;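 also: plate controls were acetylcholine ECmax control wells for no effect and buffer only wells for full effect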
TRPC4 ctr mod = selectivity of TRPC6 modulators against mouse TRPC4. shares compounds with TRPC6 inhibitor. percent change from control (negative = decrease, positive = increase), % at 10 µM. 2,400 compounds, 69% hits. HEK293 TRPC4/mu-opioid, membrane potential fluorescence;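 active = membrane potential signal moved up or down beyond 5 SD of buffer control wells, in both duplicate plates, actives on both sides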;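 also: plate controls were assay buffer wells for no effect and DAMGO maximal-effect wells for full effect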
TRPC4/MOR inh 2 = second check of whether TRPC6 modulators also affect mouse TRPC4. shares compounds with TRPC6 inhibitor. HEK293 TRPC4/mu-opioid, membrane potential dye fluorescence; stimulated with maximal-effect DAMGO. inhibition, % at 10 µM. 2,400 compounds, 55% hits. AID 488928;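 active = drop in membrane potential signal beyond 5 SD of the control wells in both duplicate plates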;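 also: TRPC4 counter screen for TRPC6 hits run under conditions tuned for TRPC6 not TRPC4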
TRPC6 inh conf = mouse TRPC6 inhibitor confirmation. shares compounds with TRPC6 inhibitor. HEK293-TRPC6, membrane potential dye, ACh-evoked depolarization. inhibition, % at 10 µM. 3,300 compounds, 43% hits. AID 488960;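 active = fluorescence ratio falls more than 5 SD below the full-stimulation control mean, in both duplicate runs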;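 also: integrated fluorescence ratio of peak minus minimum over baseline after agonist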
TRPC6 act confirm = confirmation of mouse TRPC6 activators | 2,800 compounds, 11% hits | HEK293-TRPC6 membrane potential dye fluorescence, FDSS | activation, % at 10 µM | shares compounds with TRPC6 inhibitor;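 active = ratio signal rise beyond 5 SD above unstimulated control wells' mean, seen in both duplicate runs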;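 also: plate controls were buffer EC0 wells for no effect and acetylcholine ECmax response for full effect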
Numbers without * were called inactive; i = inactive; · = not tested or not shown.

SMILES	TRPC4 PAM	TRPC4 act	TRPC6 inhibitor	TRPC4 block	TRPC6 activator	HEK293 MPD ctr-2	HEK293 MPD ctr 2-2	TRPC4 ctr mod	TRPC4/MOR inh 2	TRPC6 inh conf	TRPC6 act confirm	others
c1ccc(-c2nc(N3CCCCCC3)c3ccccc3n2)nc1	i	i	-9.7*	i	i	-202.0%*	70.0%*	-30.5%*	73.0%*	62.5%*	i
CC(C)COc1ccc(Br)cc1CNC(C)(C)C	i	i	-8.84*	i	i	584.0%*	120.0%*	127.5%*	83.0%*	105.5%*	·
CCOc1ccc(S(=O)(=O)Nc2ccc(C(=O)N3CCCC3)cc2)cc1	i	i	i	i	i	·	·	·	·	·	·
O=C(/C=N/NC(=O)c1ccc(Cl)cc1Cl)c1ccccc1	i	i	i	i	i	·	·	·	·	·	·
O=C(Nc1ccccc1NC(=O)c1c(F)cccc1F)c1c(F)cccc1F	i	i	-5.82*	i	i	i	i	i	i	i	i
O=C(COc1ccc([N+](=O)[O-])cc1)Nc1ccncc1	i	i	-5.21*	i	i	-134.0%*	i	-28.5%*	32.5%*	37.0%*	i
CC(=O)c1ccc(N2CCN(C(=O)CCC(=O)Nc3ccc4nc(N5CCN(C)CC5)cc(C)c4c3)CC2)cc1	i	i	i	i	13.1*	i	i	16.0%*	i	i	i
C=CCSc1nc(N)c2c3c(sc2n1)CN(C)CC3	i	i	-6.51*	i	i	-76.0%*	i	-19.5%*	i	i	i
S=C(Nc1cccc(Cl)c1)N(CCCN1CCCC1)Cc1cccn1Cc1ccc(Cl)cc1	i	i	i	i	i	·	·	·	·	·	·
Cc1cc(N2CCC(C)CC2)nc2cccc(O)c12	i	i	-8.44*	-6*	i	-139.0%*	i	-29.5%*	85.5%*	i	i
C[C@H]1CN=C(Nc2ccccc2)N1CC1CCCCCC1	i	i	i	i	i	·	·	·	·	·	·
Cc1ccc(S(=O)(=O)N2CCOC23CCN(C(=O)C(=O)NCCC(C)C)CC3)cc1	i	i	i	i	i	·	·	·	·	·	·
N#Cc1cc(Sc2ccccn2)c([N+](=O)[O-])cc1C#N	i	i	-8.28*	i	i	·	·	·	·	75.0%*	i	TRPC4 spec 2=i;TRPC4 spec=-20.8%*;HEK293 MPD ctr 2-1=-78.0%*;HEK293 MPD ctr-1=-319.5%*
O=C(c1cccs1)N1CCC(c2nc3c(nnn3Cc3c(Cl)cccc3Cl)c(=O)[nH]2)CC1	i	i	-5.4*	i	i	i	i	i	i	i	i
COCC(=O)NC1CCN(S(=O)(=O)c2cccc(C(C)=O)c2)CC1	i	i	i	i	i	·	·	·	·	·	·
O=C(CSc1nnc(-c2ccccc2)o1)NC1CC1	i	i	i	i	i	·	·	·	·	·	·
CC(=O)Nc1ccc(C(=O)OCCC(C)C)cc1	i	i	-6.81*	i	i	·	·	·	·	i	i	TRPC4 spec 2=i;TRPC4 spec=i;HEK293 MPD ctr 2-1=i;HEK293 MPD ctr-1=i
Cc1ccc(C)c(NC(=S)NCCN(C2CCCCC2)C2CCCC2)c1	i	i	-5.23*	i	i	172.5%*	i	32.5%*	48.0%*	i	·
NC1=NC(=Nc2ccc(Cl)cc2)c2ccccc21	i	i	i	i	i	·	·	·	·	·	·
Cc1ccc(NC(=O)Nc2ccc([N+](=O)[O-])cc2)nc1	i	i	i	i	i	·	·	·	·	·	·
COc1ccccc1Nc1nc(NCC2CCCO2)c2ccccc2n1 (stereo not drawn)	i	i	-8.76*	-7*	i	·	·	·	·	112.2%*	i	TRPC4 spec 2=32.0%*;TRPC4 spec=-12.6%*;HEK293 MPD ctr 2-1=i;HEK293 MPD ctr-1=-139.0%*
O=C(CNS(=O)(=O)c1ccc(Br)s1)N1CCN(c2ccc(F)cc2)CC1	i	i	i	i	i	·	·	·	·	·	·
Cc1nc(N2CCCCC2)sc1C(=O)c1cccc([N+](=O)[O-])c1	i	i	-5.79*	i	i	i	i	i	i	i	i
CC(C)Oc1ccc(C(=O)Nc2ccc(N3CCCCC3)cc2)cc1	i	i	-5.89*	i	i	i	i	i	i	i	i
CCOC(=O)C1CCN(C(=O)CSc2ccccc2Cl)CC1	i	i	i	i	i	·	·	·	·	·	·
Cc1ccc(-c2nc(N3CCN(C)CC3)c3ccccc3n2)cc1	i	i	-9.01*	i	i	·	·	·	·	i	i	TRPC4 spec 2=i;TRPC4 spec=-20.6%*;HEK293 MPD ctr 2-1=i;HEK293 MPD ctr-1=-360.5%*
Cc1cccc(/N=C/c2ccccn2)n1	i	i	i	i	i	·	·	·	·	·	·
COc1ccc(CCNC(=O)C2CCCN2C(=O)Nc2ccc(Cl)cc2)cc1OC (stereo not drawn)	i	i	i	i	i	·	·	·	·	·	·
CCOC(=O)[C@@H]1[C@H]2COc3ccccc3[C@H]2N2C(=O)N(c3ccc(C(F)(F)F)cc3)C(=O)[C@]12C	i	i	i	i	i	·	·	·	·	·	·
